# KCNQ1 pot: potentiators or activators of KCNQ1 channel, primary screen, cell-based, thallium flux, high-throughput. Potassium voltage-gated channel subfamily KQT member 1 (Homo sapiens), P51787. 310,000 tested, 0.35% active. CHO-K1 KCNQ1, thallium flux FluxOR fluorescence; hits give high values. AID 2648, 2010. B-score at 10 µM;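 active = fluorescence ratio B-score, a plate-corrected score, at least three library SD, with initial intensity B-score within 5 SD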
#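 assay system = CHO-K1 cells stably expressing KCNQ1 | medium = assay buffer, equal DMSO in all wells | timing = 37 °C overnight plating, 90-min dark dye load, 20-min compound pretreatment | measured by = kinetic FluxOR thallium fluorescence, 10-s 1-Hz baseline, 110-s post-stimulus read | measure = fluorescence change relative to baseline, converted to B score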
# KCNK9 block: KCNK9 potassium channel inhibitors, primary screen, HEK293 cells, thallium flux | Potassium channel subfamily K member 9 (Homo sapiens), Q9NPC2 | FluxOR thallium flux fluorescence; hits give low values | B-score at 10 µM | 310,000 tested, 1.2% active;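 active = ratio B-score over 3 SD below the library mean, with starting fluorescence within 5 SD of its mean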;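 also: negative B-score means less thallium flux so channel inhibition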
# KCNQ1 inh: inhibitors of human KCNQ1 channel, primary screen, cell-based, thallium flux, high-throughput | CHO-K1 KCNQ1, FluxOR thallium flux fluorescence; hits give high values | 310,000 tested, 1.3% active | Potassium voltage-gated channel subfamily KQT member 1 (Homo sapiens), P51787 | AID 2642, 2010 | B-score at 10 µM;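 active = compounds whose thallium flux B-score, printed positive for inhibition, exceeds three library SD while starting fluorescence stays within three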;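 also: channel opened by potassium depolarization with thallium stimulus after 20 min compound exposure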
# Kir21 inh: inhibitors of mouse Kir2.1 inward-rectifier potassium channel; Inward rectifier potassium channel 2 (Mus musculus), P35561; HEK293-Kir2.1, FluxOR thallium flux fluorescence; hits give low values; B-score at 10 µM; 310,000 tested, 0.85% active; AID 1672, 2009;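 active = fluorescence ratio B-score at or below minus 3 SD of library scores, with starting-brightness B-score within 2 SD, cut at about -4.2 in these data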;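 also: channel flux triggered by added potassium and thallium sulfate stimulus; B-score of peak minus minimum fluorescence over baseline after thallium stimulus; more negative B-score means stronger Kir2.1 block with less thallium influx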
# Target sequence (P35561 whole entry, looked up): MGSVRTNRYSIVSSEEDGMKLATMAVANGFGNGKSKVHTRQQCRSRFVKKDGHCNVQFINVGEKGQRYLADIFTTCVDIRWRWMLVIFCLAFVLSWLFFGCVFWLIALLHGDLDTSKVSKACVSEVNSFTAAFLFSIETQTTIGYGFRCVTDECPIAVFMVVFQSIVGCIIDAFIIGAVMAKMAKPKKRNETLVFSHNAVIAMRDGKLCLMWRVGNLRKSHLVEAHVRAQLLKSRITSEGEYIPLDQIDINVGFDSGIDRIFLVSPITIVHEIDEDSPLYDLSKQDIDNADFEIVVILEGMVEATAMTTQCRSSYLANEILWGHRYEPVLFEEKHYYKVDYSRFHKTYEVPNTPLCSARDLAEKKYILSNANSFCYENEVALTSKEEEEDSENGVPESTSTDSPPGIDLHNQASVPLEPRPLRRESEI
# hERG protect: hERG rescue from dofetilide block, primary screen, cell-based, CHO-hERG, FluxOR thallium flux, dofetilide IC70; Voltage-gated inwardly rectifying potassium channel KCNH2 (Homo sapiens), Q12809; dofetilide IC70 present; activation (rescue from dofetilide block), less the hit threshold, % at 10 µM; 310,000 tested, 0.51% active; AID 1511, 2009;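 active = activation above the mean of controls blocked by dofetilide plus 5 SD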;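 also: thallium influx through hERG after potassium depolarization seen as dye fluorescence rise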
# KCNK3 inh: human KCNK3 channel inhibitors, primary screen, CHO cells, FluxOR thallium flux, B-score; Potassium channel subfamily K member 3 (Homo sapiens), O14649; FluxOR fluorescence; hits give low values; B-score at 10 µM; 340,000 tested, 0.84% active;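 active = B-score under library mean minus 4 SD, starting fluorescence ratio at most library mean plus 5 SD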;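 also: more negative B-score means stronger inhibition of thallium flux through KCNK3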
# Hits are given with their value; - = inactive; . = no result given. An excerpt weighted towards active compounds, which were near 3.7% of everything screened.
SMILES,KCNQ1 pot,KCNK9 block,KCNQ1 inh,Kir21 inh,hERG protect,KCNK3 inh
CC(C)c1ccc(NC(=O)C2CCN(S(=O)(=O)c3ccc4c(c3)C(C)(C)C(=O)N4C)CC2)cc1,-,-,-,-,-,-
N=C1/C(=C/c2ccc(-c3cccc(C(=O)O)c3)o2)C(=O)N=C2SC=C(c3ccccc3)N12,-,-,7,-,-,-
Cc1oc(C)c2c(=O)ccc3c(c12)OC(N)=C(C#N)C3c1ccc(F)cc1 (centres undefined),-,-,8,-,-,-
COc1ccc(-c2c[n+]3c(n2-c2ccc(C)cc2)CCCCC3)cc1,-,-,9,-,-,-
CCOC(=O)C1=C(C)N=c2s/c(=C\c3cccc(OCC(=O)O)c3)c(=O)n2C1c1ccccc1 (centres undefined),-,-,-,-,-,-
CSc1nc2c(c(=O)[nH]1)C(c1ccc(F)cc1)CC(=O)N2 (centres undefined),-,-,-,-,11.6,-
CN(C)c1ccc(C(=O)NC2(N3CCC3=O)CCCC2)cc1,-,-,-,-,-,-
CC(C)=CCc1c(O)cc2c(=O)c3ccc(O)cc3oc2c1O,-,-12,-,-,-,-
CC(C)(C)c1cc(C(=O)NNc2ccc(OC(F)(F)F)cc2)n(Cc2ccccc2)n1,-,-8,-,-,-,-
Cc1cccc(NC(=S)NC(=O)c2cc(-c3ccccc3)nc3ccccc23)c1,18,-,-,-,6.1,-
COc1ccc([C@H]2CC(=O)C=C(c3ccc(Cl)c(F)c3)C2)cc1,.,.,.,.,.,-
COc1ccc(OC)c(S(=O)(=O)Nc2ccc(O)c3ccccc23)c1,-,-,-,-,11,-
COc1ccc(C)cc1N(C(=O)COc1ccccc1)c1nc2ccccc2s1,-,-,-,-,-,-
CC1CCCN(CCCNS(=O)(=O)c2ccc3c(c2)CCN3C(=O)C2CC2)C1 (centres undefined),-,-,-,-,-,-
COc1ccc(NC(=O)CN2C(=O)NC(C)(C3CC3)C2=O)cc1S(=O)(=O)N1CCOCC1 (centres undefined),.,.,.,.,.,-
COc1ccc(Br)cc1CNc1ccc(N2CCOCC2)cc1,-,-,-,-,-,-
O=C1CCC(=O)c2ccc3c4c(ccc1c24)CC3,.,.,.,.,.,-
COc1ccc(C(=O)c2cnc3cc4c(cc3c2C)OCO4)cc1,-,-6.9,-,-,-,-
CCS(=O)(=O)C(C)(CCl)C(=O)Nc1ccc(C(=O)OC)cc1 (centres undefined),-,-,-,-,-,-
COc1cccc(-c2cc(C(F)(F)F)n3ncc(C(=O)O)c3n2)c1,-,-,-,-,-,-
COC1(OC)C(/C=C/c2ccc(Cl)cc2)C(C#N)(C#N)C1(OC)OC (centres undefined),-,-,10,-,-,-
CCC1CCCCN1C(=O)c1cccc(S(=O)(=O)Nc2cc(C(F)(F)F)ccc2Cl)c1 (centres undefined),-,-,7,-,-,-
Cc1noc(C(F)(F)F)c1C(=O)NNC(=O)c1ccccc1,-,-,-,-,-,-
CCC(C)(C)NC(=O)CSc1nc(Cc2ccccc2)nc2ccccc12,-,-,-,-,-,-
CC1(C)Cc2c(cnn2-c2ccccc2)C(NC(=O)c2ccoc2)C1 (centres undefined),-,-,-,-,-,-
Cc1c(NC(=O)c2ccc3c(c2)OCO3)cccc1-c1nc2ccccc2o1,-,-,-,-,6.0,-
Cc1ccccc1SCC(=O)Nc1cc(C(F)(F)F)ccc1N1CCOCC1,-,-,14,-,-,-
O=C(Nc1ccccc1)OCCN1CCN(Cc2ccccc2)CCC1=O,-,-,-,-,-,-
Cc1cccc(N2C(=O)CC(N3CCC(c4nc5ccccc5[nH]4)CC3)C2=O)c1 (centres undefined),-,-,-,-,-,-
CN1CCN(C(=O)NCC23CC4CC(CC(C4)C2)C3)CC1,-,-,-,-,-,-

# Assay outcomes deposited in PubChem BioAssay by Johns Hopkins Ion Channel Center.
